Results collected from several papers.
Lines come from different studies, so protocols differ.

| Structure (SMILES) | test system | conditions | quantity | value |
| --- | --- | --- | --- | --- |
| C[C@]12CC[C@H](n3ccnc3)CC1=CC[C@@H]1[C@@H]2CC[C@]2(C)C(n3cnc4ccccc43)=CC[C@@H]12.Cl.Cl | male CD-1 mouse, plasma | oral, 10 mg/kg | Tmax | 1040 min |
| N=c1c2c(-c3ccccc3)c(-c3ccccc3)n(Cc3ccccc3)c2ncn1[C@H]1CC[C@H](O)CC1 | Caco-2 | 3 µM, 2 h, pH 7.4 | efflux ratio | 10 |
| Cc1ccccc1C(=O)NN=Cc1ccc(O)c(Br)c1 | mouse, plasma | intraperitoneal, 0.8 mg/kg | Tmax | 30 min |
| Cc1nc2c(=O)n(C)c(=O)nc-2n(C)n1 | Caco-2 | – | efflux ratio | 1 |
| C[C@H]1O[C@@H](O[C@H]2[C@@H](O)C[C@H](O[C@H]3[C@@H](O)C[C@H](O[C@H]4CC[C@@]5(C)[C@H](CC[C@@H]6[C@@H]5C[C@@H](O)[C@]5(C)[C@@H](C7=CC(=O)OC7)CC[C@]65O)C4)O[C@@H]3C)O[C@@H]2C)C[C@H](O)[C@@H]1O | Caco-2 | 10 µM, 1 h, pH 7.4 | efflux ratio | 5.33 |
| C/N=c1\nc(-c2ccccc2)n(-c2ccccc2)s1 | Caco-2 | 20 µM, 95 min | efflux ratio | 0.962 |
| C=C(C)[C@@H]1CC[C@]2(NCCN3CCS(=O)(=O)CC3)CC[C@]3(C)[C@H](CC[C@@H]4[C@@]5(C)CC=C(C6=CC[C@@](COc7ncccc7C#N)(C(=O)O)CC6)C(C)(C)[C@@H]5CC[C@]43C)[C@@H]12 | human, plasma | oral, 100 mg, single dose, fasted, tablet | Cmax | 228 ng/mL |
| COc1ccc2[nH]cc(CCNc3nccc(Nc4cccc5c4ccn5C)n3)c2c1 | mouse, plasma | oral, 28.6 mg/kg | Tmax | 15 min |
| c1cc([C@H]2CC[C@]3(CC2)OO[C@]2(O3)C3CC4CC(C3)CC2C4)ccc1OCCN1CCOCC1 | human, plasma | oral, 800 mg, patients | Cmax | 1710 ng/mL |
| CC[C@H](C)[C@H](NC(=O)[C@H](CC(C)C)NC(=O)[C@H](Cc1c[nH]c2ccccc12)NC(=O)[C@H](CCC(N)=O)NC(=O)[C@@H](NC(=O)[C@H](Cc1ccccc1)NC(=O)[C@H](C)NC(=O)[C@H](CCCCNC(=O)COCCOCCNC(=O)COCCOCCNC(=O)CC[C@H](NC(=O)CCCCCCCCCCCCCCCCCCC(=O)O)C(=O)O)NC(=O)[C@H](CCC(N)=O)NC(=O)[C@H](C)NC(=O)[C@@H](NC(=O)[C@H](CCCCN)NC(=O)[C@H](CC(=O)O)NC(=O)[C@H](CC(C)C)NC(=O)C(C)(C)NC(=O)[C@@H](NC(=O)[C@H](CO)NC(=O)[C@H](Cc1ccc(O)cc1)NC(=O)[C@H](CC(=O)O)NC(=O)[C@H](CO)NC(=O)[C@@H](NC(=O)[C@H](Cc1ccccc1)NC(=O)[C@@H](NC(=O)CNC(=O)[C@H](CCC(=O)O)NC(=O)C(C)(C)NC(=O)[C@@H](N)Cc1ccc(O)cc1)[C@@H](C)O)[C@@H](C)O)[C@@H](C)CC)[C@@H](C)CC)C(C)C)C(=O)N[C@@H](C)C(=O)NCC(=O)NCC(=O)N1CCC[C@H]1C(=O)N[C@@H](CO)C(=O)N[C@@H](CO)C(=O)NCC(=O)N[C@@H](C)C(=O)N1CCC[C@H]1C(=O)N1CCC[C@H]1C(=O)N1CCC[C@H]1C(=O)N[C@@H](CO)C(N)=O | human, plasma | subcutaneous, 4.5 mg, multiple doses, healthy volunteers | Cmax | 884 ng/mL |
| CC(=C/C=C/C(C)=C/C(=O)O)/C=C1\CCCc2ccccc21 | human, plasma | oral, 5 mg, single dose, fasted, healthy volunteers | Cmax | 46.9 ng/mL |
| N=C(N)NCCC[C@@H](NC(=O)[C@@H](N)Cc1ccccc1)C(=O)N[C@@H](Cc1ccccc1)C(=O)N[C@@H](CCCCN)C(N)=O | human, plasma | subcutaneous, 5 mg, multiple doses, once daily, patients | Cmax | 212 ng/mL |
